# Results published in ChEMBL document CHEMBL2177098, “Synthesis and evaluation of novel ¹⁸F labeled 2-pyridinylbenzoxazole and 2-pyridinylbenzothiazole derivatives as ligands for positron emission tomography (PET) imaging of β-amyloid plaques” (J Med Chem, 2012).
# Tests used:
# Intestine [1] = test: Drug uptake in ICR mouse intestine assessed per organ at 370 kBq/100 ul, iv at 30 mins by gamma-counting analysis; format: ADME, organism-based; conditions: in vivo, 0.5 h
# Outline: (§1)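 Male ICR mice (5 weeks, about 20 g) got 18F tracer in saline (370 KBq per 100 μL) via tail vein; n = 5 per time point, killed at 2, 10, 30, 60 min. Organs removed and γ-counted against diluted injectate; expressed as % injected dose per organ.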
# Intestine [2] = test: Drug uptake in ICR mouse intestine assessed per organ at 370 kBq/100 ul, iv at 10 mins by gamma-counting analysis; format: ADME, organism-based; conditions: in vivo; outline: as §1
# Intestine [3] = test: Drug uptake in ICR mouse intestine assessed per organ at 370 kBq/100 ul, iv at 2 mins by gamma-counting analysis; format: ADME, organism-based; conditions: in vivo; outline: as §1
# Stomach [4] = test: Drug uptake in ICR mouse stomach assessed per organ at 370 kBq/100 ul, iv at 60 mins by gamma-counting analysis; format: ADME, organism-based; conditions: in vivo, 1 h
# Outline: (§2)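 Normal male ICR mice (5 weeks, about 20 g) received the ¹⁸F tracer in saline (370 KBq per 100 μL) by tail-vein injection. Groups of n = 5 were killed at 2, 10, 30 and 60 min. Organs were removed, weighed and γ-counted against diluted aliquots of the injectate, giving % dose per gram. Stomach and intestine were expressed per organ. The brain ratio is 2 min/60 min uptake. Values are mean ± SD.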
# Stomach [5] = test: Drug uptake in ICR mouse stomach assessed per organ at 370 kBq/100 ul, iv at 30 mins by gamma-counting analysis; format: ADME, organism-based; conditions: in vivo, 0.5 h; outline: as §1
# Stomach [6] = test: Drug uptake in ICR mouse stomach assessed per organ at 370 kBq/100 ul, iv at 10 mins by gamma-counting analysis; format: ADME, organism-based; conditions: in vivo; outline: as §1
# Stomach [7] = test: Drug uptake in ICR mouse stomach assessed per organ at 370 kBq/100 ul, iv at 2 mins by gamma-counting analysis; format: ADME, organism-based; conditions: in vivo; outline: as §1
# Kidney [8] = test: Drug uptake in ICR mouse kidney at 370 kBq/100 ul, iv at 60 mins by gamma-counting analysis; format: ADME, organism-based; conditions: in vivo, 1 h
# Outline: (§3)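 Male ICR mice (5 weeks, about 20 g) got 18F tracer in saline (370 KBq per 100 μL) via tail vein; n = 5 per time point, killed at 2, 10, 30, 60 min. Organs weighed and γ-counted; percent dose per gram wet tissue from comparison with diluted injectate aliquots.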
# Kidney [9] = test: Drug uptake in ICR mouse kidney at 370 kBq/100 ul, iv at 30 mins by gamma-counting analysis; format: ADME, organism-based; conditions: in vivo, 0.5 h; outline: as §3
# Kidney [10] = test: Drug uptake in ICR mouse kidney at 370 kBq/100 ul, iv at 10 mins by gamma-counting analysis; format: ADME, organism-based; conditions: in vivo; outline: as §3
# Lung [11] = test: Drug uptake in ICR mouse lung at 370 kBq/100 ul, iv at 60 mins by gamma-counting analysis; format: ADME, organism-based; conditions: in vivo, 1 h; outline: as §3
# Kidney [12] = test: Drug uptake in ICR mouse kidney at 370 kBq/100 ul, iv at 2 mins by gamma-counting analysis; format: ADME, organism-based; conditions: in vivo; outline: as §3
# Lung [13] = test: Drug uptake in ICR mouse lung at 370 kBq/100 ul, iv at 30 mins by gamma-counting analysis; format: ADME, organism-based; conditions: in vivo, 0.5 h; outline: as §3
# Lung [14] = test: Drug uptake in ICR mouse lung at 370 kBq/100 ul, iv at 10 mins by gamma-counting analysis; format: ADME, organism-based; conditions: in vivo; outline: as §3
# Lung [15] = test: Drug uptake in ICR mouse lung at 370 kBq/100 ul, iv at 2 mins by gamma-counting analysis; format: ADME, organism-based; conditions: in vivo; outline: as §3
# Spleen [16] = test: Drug uptake in ICR mouse spleen at 370 kBq/100 ul, iv at 60 mins by gamma-counting analysis; format: ADME, organism-based; conditions: in vivo, 1 h; outline: as §3
# Spleen [17] = test: Drug uptake in ICR mouse spleen at 370 kBq/100 ul, iv at 10 mins by gamma-counting analysis; format: ADME, organism-based; conditions: in vivo; outline: as §3
# Spleen [18] = test: Drug uptake in ICR mouse spleen at 370 kBq/100 ul, iv at 30 mins by gamma-counting analysis; format: ADME, organism-based; conditions: in vivo, 0.5 h; outline: as §3
# Spleen [19] = test: Drug uptake in ICR mouse spleen at 370 kBq/100 ul, iv at 2 mins by gamma-counting analysis; format: ADME, organism-based; conditions: in vivo; outline: as §3
# Liver [20] = test: Drug uptake in ICR mouse liver at 370 kBq/100 ul, iv at 60 mins by gamma-counting analysis; format: ADME, organism-based; conditions: in vivo, 1 h; outline: as §3
# Liver [21] = test: Drug uptake in ICR mouse liver at 370 kBq/100 ul, iv at 30 mins by gamma-counting analysis; format: ADME, organism-based; conditions: in vivo, 0.5 h; outline: as §3
# Liver [22] = test: Drug uptake in ICR mouse liver at 370 kBq/100 ul, iv at 2 mins by gamma-counting analysis; format: ADME, organism-based; conditions: in vivo; outline: as §3
# Liver [23] = test: Drug uptake in ICR mouse liver at 370 kBq/100 ul, iv at 10 mins by gamma-counting analysis; format: ADME, organism-based; conditions: in vivo; outline: as §3
# Heart [24] = test: Drug uptake in ICR mouse heart at 370 kBq/100 ul, iv at 60 mins by gamma-counting analysis; format: ADME, organism-based; conditions: in vivo, 1 h; outline: as §3
# Heart [25] = test: Drug uptake in ICR mouse heart at 370 kBq/100 ul, iv at 30 mins by gamma-counting analysis; format: ADME, organism-based; conditions: in vivo, 0.5 h; outline: as §3
# Heart [26] = test: Drug uptake in ICR mouse heart at 370 kBq/100 ul, iv at 10 mins by gamma-counting analysis; format: ADME, organism-based; conditions: in vivo; outline: as §3
# Brain [27] = test: Drug uptake in ICR mouse brain at 370 kBq/100 ul, iv at 60 mins by gamma-counting analysis; format: ADME, organism-based; conditions: in vivo, 1 h; outline: as §3
# Heart [28] = test: Drug uptake in ICR mouse heart at 370 kBq/100 ul, iv at 2 mins by gamma-counting analysis; format: ADME, organism-based; conditions: in vivo; outline: as §3
# Brain [29] = test: Drug uptake in ICR mouse brain at 370 kBq/100 ul, iv at 30 mins by gamma-counting analysis; format: ADME, organism-based; conditions: in vivo, 0.5 h; outline: as §3
# Brain [30] = test: Drug uptake in ICR mouse brain at 370 kBq/100 ul, iv at 10 mins by gamma-counting analysis; format: ADME, organism-based; conditions: in vivo; outline: as §3
# Brain [31] = test: Drug uptake in ICR mouse brain at 370 kBq/100 ul, iv at 2 mins by gamma-counting analysis; format: ADME, organism-based; conditions: in vivo; outline: as §3
# Blood [32] = test: Drug uptake in ICR mouse blood at 370 kBq/100 ul, iv at 30 mins by gamma-counting analysis; format: ADME, organism-based; conditions: in vivo, 0.5 h; outline: as §3
# Blood [33] = test: Drug uptake in ICR mouse blood at 370 kBq/100 ul, iv at 60 mins by gamma-counting analysis; format: ADME, organism-based; conditions: in vivo, 1 h; outline: as §3
# Blood [34] = test: Drug uptake in ICR mouse blood at 370 kBq/100 ul, iv at 10 mins by gamma-counting analysis; format: ADME, organism-based; conditions: in vivo; outline: as §3
# Blood [35] = test: Drug uptake in ICR mouse blood at 370 kBq/100 ul, iv at 2 mins by gamma-counting analysis; format: ADME, organism-based; conditions: in vivo; outline: as §3
# Brain [36] = test: Drug uptake in healthy human brain at 370 KBq/100 ul after 1 hr by autoradiographic analysis; format: ADME, tissue-based; conditions: in vitro
# [37] = Displacement of [125I]-IMPY from amyloid beta (1 to 42) fibrils after 2 hrs by gamma-counting analysis
# Outline: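 Competition binding with aggregated Aβ1-42 fibrils and [125I]IMPY (60000−100000 cpm/100 μL) in 0.05% BSA (1 mL total); inhibitors 10⁻⁴−10^−8.5 M in ethanol. Incubated 37 °C for 2 h, then GF/B vacuum filtration with PBS (0.02 M, pH 7.4) washes and γ counting. Three repeats; IC50 converted to Ki by Cheng−Prusoff.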
# Brain [38] = test: Drug uptake in wild type C57BL6 mouse brain at 370 KBq/100 ul after 1 hr by autoradiographic analysis; format: ADME, tissue-based; conditions: in vitro
# Outline: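 Paraffin brain sections from 12-month-old male control C57BL6 mice were deparaffinized through xylene and graded ethanol, then held in PBS (0.2 M, pH 7.4) for 30 min. They were incubated with the ¹⁸F tracer (370 KBq per 100 μL) for 1 h at room temperature. Sections were washed in 40% EtOH, rinsed with water for 1 min, dried, and exposed to a phosphor plate for 2 h. The same sections were then stained with thioflavin S.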
# [39] = n-Octanol-PBS buffer partition coefficient, log D of the compound at 1.5 MBq after 3 mins at pH 7.4; format: physicochemical
# Outline: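 The tracer was partitioned between n-octanol and PBS by vortexing for 3 min at room temperature, then centrifuged for 5 min at 3000 rpm. Samples of the octanol (50 μL) and aqueous (500 μL) layers were counted. log D is the log of the octanol/PBS counts-per-gram ratio. The octanol layer was repartitioned until values were consistent. Measured in triplicate and repeated three times.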
# Brain [40] = test: Ratio of drug uptake in brain at 2 mins to drug uptake in brain at 60 mins in ICR mouse at 370 KBq/100 ul, iv; format: ADME, organism-based; conditions: in vivo; outline: as §2
# Bone [41] = test: Drug uptake in ICR mouse bone at 370 kBq/100 ul, iv at 60 mins by gamma-counting analysis; format: ADME, organism-based, Bone element; conditions: in vivo, 1 h; outline: as §3
# Bone [42] = test: Drug uptake in ICR mouse bone at 370 kBq/100 ul, iv at 30 mins by gamma-counting analysis; format: ADME, organism-based, Bone element; conditions: in vivo, 0.5 h; outline: as §3
# Bone [43] = test: Drug uptake in ICR mouse bone at 370 kBq/100 ul, iv at 2 mins by gamma-counting analysis; format: ADME, organism-based, Bone element; conditions: in vivo; outline: as §3
# Bone [44] = test: Drug uptake in ICR mouse bone at 370 kBq/100 ul, iv at 10 mins by gamma-counting analysis; format: ADME, organism-based, Bone element; conditions: in vivo; outline: as §3
# Intestine [45] = test: Drug uptake in ICR mouse intestine assessed per organ at 370 kBq/100 ul, iv at 60 mins by gamma-counting analysis; format: ADME, organism-based; conditions: in vivo, 1 h; outline: as §1
structure (smiles),measurement,setting,value
CNc1ccc(-c2nc3ccc(OCCOCCOCC[18F])cc3s2)cn1,Drug uptake,Intestine [1],21.68 %ID
same,Drug uptake,Intestine [2],10.06 %ID
same,Drug uptake,Intestine [3],5.69 %ID
same,Drug uptake,Stomach [4],8.78 %ID
same,Drug uptake,Stomach [5],11.46 %ID
same,Drug uptake,Stomach [6],9.44 %ID
same,Drug uptake,Stomach [7],2.96 %ID
same,Drug uptake,Kidney [8],2.66 % ID/g
same,Drug uptake,Kidney [9],3.12 % ID/g
same,Drug uptake,Kidney [10],4.04 % ID/g
same,Drug uptake,Lung [11],1.93 % ID/g
same,Drug uptake,Kidney [12],6.02 % ID/g
same,Drug uptake,Lung [13],3.11 % ID/g
same,Drug uptake,Lung [14],3.36 % ID/g
same,Drug uptake,Lung [15],5.53 % ID/g
same,Drug uptake,Spleen [16],1.49 % ID/g
same,Drug uptake,Spleen [17],2.05 % ID/g
same,Drug uptake,Spleen [18],1.74 % ID/g
same,Drug uptake,Spleen [19],2.68 % ID/g
same,Drug uptake,Liver [20],4.12 % ID/g
same,Drug uptake,Liver [21],8.16 % ID/g
same,Drug uptake,Liver [22],15.22 % ID/g
same,Drug uptake,Liver [23],9.38 % ID/g
same,Drug uptake,Heart [24],1.85 % ID/g
same,Drug uptake,Heart [25],1.96 % ID/g
same,Drug uptake,Heart [26],2.16 % ID/g
same,Drug uptake,Brain [27],1.26 % ID/g
same,Drug uptake,Heart [28],3.53 % ID/g
same,Drug uptake,Brain [29],1.31 % ID/g
same,Drug uptake,Brain [30],1.63 % ID/g
same,Drug uptake,Brain [31],2.23 % ID/g
same,Drug uptake,Blood [32],3.49 % ID/g
same,Drug uptake,Blood [33],2.94 % ID/g
same,Drug uptake,Blood [34],4.25 % ID/g
same,Drug uptake,Blood [35],6.92 % ID/g
same,Drug uptake,Brain [36],Not Active
same,Ki,[37],9.3 nM
same,Drug uptake,Brain [38],Not Active
same,logD at 0.05 h,[39],2.85
same,Ratio,Brain [40],1.77
same,Drug uptake,Bone [41],1.42 % ID/g
same,Drug uptake,Bone [42],1.33 % ID/g
same,Drug uptake,Bone [43],1.19 % ID/g
same,Drug uptake,Bone [44],0.86 % ID/g
same,Drug uptake,Intestine [45],18.6 %ID
